Sampled rows, rich in hits. Any-hit rate of the full collection: about 4.5%.
TAAR1 antagonist – antagonists of human TAAR1; Q96RJ0; CHO RD-HGA16 TAAR1, Fluo-8 calcium fluorescence, antagonist; inhibition, % at 3 µM; 360,000 compounds, 1.5% hits; AID 624466;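 active means inhibition above a per-plate cutoff, the mean inhibition of test compounds on that plate plus 3 SD, cut at about 49% in these data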;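 further: 0% = DMSO plus EC80 beta-PEA response and 100% = DMSO alone without agonist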
Target sequence (Q96RJ0 whole entry, looked up): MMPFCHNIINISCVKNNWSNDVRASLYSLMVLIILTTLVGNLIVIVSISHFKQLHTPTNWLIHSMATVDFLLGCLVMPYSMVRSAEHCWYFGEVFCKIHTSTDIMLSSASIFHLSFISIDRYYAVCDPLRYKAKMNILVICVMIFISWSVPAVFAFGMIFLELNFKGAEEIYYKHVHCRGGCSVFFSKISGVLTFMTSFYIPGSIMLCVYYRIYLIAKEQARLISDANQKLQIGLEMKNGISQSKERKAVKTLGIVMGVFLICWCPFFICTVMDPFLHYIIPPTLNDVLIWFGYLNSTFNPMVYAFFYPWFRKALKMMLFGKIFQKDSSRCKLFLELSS
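Test system – hTAAR1-expressing CHO RD-HGA16 cells, Gα16-coupled · Also added – β-PEA at EC80 concentration, post-compound challenge · Compound – 3 µM, single point · Incubation – dye loading 75 min at 37 °C, then 30 min room temperature · Measured by – Fluo-8 intracellular calcium dye fluorescence, real-time kinetic reads · Benchmarks – vehicle and agonist controls · Replicates – singlicate, one well per test compound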
TAAR1 agonist – human TAAR1 agonism. CHO RD-HGA16 TAAR1, Fluo-8 calcium fluorescence; vehicle wells 0%, saturating PEA agonist 100%. 360,000 compounds, 0.99% hits. activation, % at 3 µM;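 active means activation above the mean activation of all test compounds in the run plus 3 SD, cut at about 38% in these data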
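Benchmarks: low control DMSO, high control PEA (EC100); System: CHO RD-HGA16 cells carrying human TAAR1 plus Gα16; Detection: Fluo-8 fluorescence, 5 s baseline then 140 s kinetic read; Schedule: 17-24 h plating, Fluo-8 75 min 37 °C, 30 min RT; Read-out basis: % activation from peak over basal fluorescence ratio, DMSO-to-PEA scaled.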
OX1R antag-1 – antagonists of human orexin 1 receptor. AID 434989. 330,000 compounds, 0.43% hits. inhibition, % at 5 µM. CHO/OX1R cells, Fluo-8 calcium fluorescence, orexin A. O43613;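 active means inhibition above its plate's threshold, mean inhibition of all tested compounds on the plate plus 3 SD, cut at about 37% in these data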;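 further: 0% = orexin A challenge wells and 100% = SB-334867-A antagonist wells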
Target sequence (O43613 whole entry, looked up): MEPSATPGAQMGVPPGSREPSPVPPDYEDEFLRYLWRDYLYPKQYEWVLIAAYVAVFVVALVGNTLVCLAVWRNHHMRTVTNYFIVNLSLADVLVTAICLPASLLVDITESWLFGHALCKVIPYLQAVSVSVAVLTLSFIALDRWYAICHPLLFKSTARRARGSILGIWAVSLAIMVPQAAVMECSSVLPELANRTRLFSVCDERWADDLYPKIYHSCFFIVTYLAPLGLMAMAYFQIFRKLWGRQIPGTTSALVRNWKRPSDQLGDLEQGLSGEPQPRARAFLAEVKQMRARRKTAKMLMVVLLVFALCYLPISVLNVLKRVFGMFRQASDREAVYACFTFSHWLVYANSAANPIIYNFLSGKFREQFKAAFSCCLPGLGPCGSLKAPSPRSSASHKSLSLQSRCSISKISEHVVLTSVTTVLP
OX1R antag-2 – OX1R (human) antagonism | O43613 | OX1R-expressing cells, FRET antagonist read-out | inhibition, % at 6.6 µM | 330,000 compounds, 1.8% hits; in the data active means inhibition mostly above about 38%, no sharp cut-off; inactive means mostly below about 40%;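 further: 0% = agonist challenge alone and 100% = reference antagonist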
CHO parental Ca – counter-screen: ATP calcium response change in parental CHO cells; parental CHO-K1, ATP-induced calcium, Fluo-8 fluorescence; inhibition, % at 5.6 µM; 330,000 compounds, 0.63% hits; AID 463079;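 active means inhibition above that plate's mean sample inhibition plus 3 SD, cut at about 26% in these data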;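 further: 0% = ATP-challenged DMSO wells and 100% = DMSO wells without ATP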
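Assay system – parental CHO cells · Reagent – ATP stimulus · Detection – intracellular calcium via Fluo-8 no-wash fluorescent dye · Evaluation – percent inhibition of ATP-evoked calcium rise, normalized to controls · Controls – ATP wells versus no-ATP DMSO wells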
GPR7 antag – antagonists of human GPR7 (neuropeptides B/W receptor 1) | inhibition, % at 4.4 µM | 290,000 compounds, 1.1% hits | GPR7-expressing cells, fluorescence antagonist assay | P48145; in the data active means inhibition above about 16%, passing the limit was not always enough;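 further: cells stimulated with the agonist NPW; 0% = agonist with vehicle and 100% = vehicle without agonist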
nonsel antag count – nonselective antagonist in TAAR1 antagonist counter-screen. 2,400 compounds, 77% hits. counterscreen cell line, calcium fluorescence, antagonist mode. inhibition, % at 3 µM. AID 651780. shares compounds with TAAR1 antagonist; in the data active means inhibition above about 22%;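 further: CHO-Ga16 host cells stimulated with ATP at an EC80 level; 0% = agonist EC80 plus vehicle and 100% = vehicle without agonist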
TAAR1 ant conf – confirmation of human TAAR1 antagonists; shares compounds with TAAR1 antagonist; TAAR1-expressing cells, fluorescence antagonist read-out; inhibition, % at 3 µM; 2,400 compounds, 40% hits; AID 651785; in the data active means inhibition above about 49%;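 further: CHO-Ga16 host cells challenged with agonist PEA near its EC80; 0% = agonist at EC80 plus vehicle and 100% = vehicle with no agonist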
Ga16 nonsel ag – nonselective Ga16 agonism, counter-screen. shares compounds with TAAR1 antagonist. Ga16-expressing cells, calcium fluorescence, agonist counterscreen. activation, % at 3 µM. 2,400 compounds, 18% hits; in the data active means activation above about 12%;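 further: 0% = vehicle wells and 100% = saturating stimulus response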
TAAR1 ag count – TAAR1 agonism, antagonist counter-screen; shares compounds with TAAR1 antagonist; 2,400 compounds, 2% hits; activation, % at 3 µM; hTAAR1 cell line, fluorescence activation, agonist mode; in the data active means activation above about 37%;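 further: CHO cells stably expressing TAAR1 with calcium dye readout; 0% = DMSO vehicle and 100% = full agonist response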
* marks the source's active call; other numbers are inactive results; / = not tested or not shown.

SMILES	TAAR1 antagonist	TAAR1 agonist	OX1R antag-1	OX1R antag-2	CHO parental Ca	GPR7 antag	nonsel antag count	TAAR1 ant conf	Ga16 nonsel ag	TAAR1 ag count
O=c1o[nH]c(-c2ccccc2)c1-c1ccccc1	-12.1	3.0	-1.2	10.4	0.3	/	/	/	/	/
CC(C)(C)[C@@H]1COC(=O)[C@H](Cc2ccc(F)cc2)C/C=C\C[C@H](CC(=O)N(CCO)Cc2ccccc2)C(=O)N1	49.9*	33.5	-7.5	10.2	-30.0	/	19.0	40.3	8.8	12.1
COC(=O)c1nn(-c2ccc(OC)cc2)ccc1=O	-10.6	7.4	-0.9	9.4	1.0	-9.8	/	/	/	/
CCN1C=C(Cc2cccs2)C2=C(C1)C(c1cccs1)C(C#N)=C(N)O2 (stereo not drawn)	53.1*	25.9	-11.8	31.4	-18.4	-10.7	20.1	37.5	6.0	9.5
Fc1ccc(-n2cc(-c3ccccc3)c3c(N4CCOCC4)ncnc32)cc1	66.6*	7.7	-46.5	8.5	-19.2	-5.4	15.4	35.6	7.2	16.8
O=C(CCN1C(=O)/C(=C/c2cccs2)SC1=S)Nc1cccc(O)c1	72.4*	27.6	5.7	17.8	-1.4	-3.0	46.7*	60.3*	15.6*	17.7
Nc1cc(Cl)ccc1C(=O)OCC(=O)N1CCCCCC1	103.3*	2.4	3.2	-0.2	-4.8	/	11.2	4.9	4.3	7.4
CC(C)[C@H](NC(=O)c1ccco1)C(=O)N1CCC[C@H]1C(=O)NCc1ccccc1	3.1	-0.3	/	/	/	/	/	/	/	/
CN(c1ccccc1)S(=O)(=O)c1cc(C(=O)N2CCN(c3ccccn3)CC2)ccc1Cl	59.5*	7.4	-25.8	15.3	-11.2	-13.9	18.8	33.7	6.3	4.5
Cc1cc(-c2nc3cccnc3s2)ccc1NS(=O)(=O)c1cccs1	63.3*	0.2	8.3	12.5	-12.1	-16.1	16.5	33.9	3.1	0.2
CCOc1ccc(NC(=O)CN(C)C(=O)c2cc(-c3cccs3)nn2-c2ccccc2)cc1OCC	26.6	0.1	-32.5	24.4	-27.1	/	/	/	/	/
Cc1ccc2ccccc2c1C(O)c1ncc(-c2ccccc2Cl)[nH]1 (stereo not drawn)	-15.3	4.3	/	/	/	/	/	/	/	/
O=C(Nc1ccc(N2CCOCC2)c(Cl)c1)c1ccc(F)cc1	62.9*	13.8	-12.4	10.6	-11.2	0.2	18.0	29.0	10.5	8.1
CCn1cc(C(=O)NCC2CCCO2)c(=O)c2cc(S(=O)(=O)N(C)C3CCCCC3)ccc21 (stereo not drawn)	52.0*	9.6	-16.5	14.4	-5.4	-11.0	20.5	37.8	6.4	4.6
Cc1ccc(OCC(=O)NNC(=O)C2CCN(c3ncnc4sc(C)c(C)c34)CC2)cc1	50.3*	8.0	-34.7	25.3	-16.2	/	26.5*	27.2	10.6	22.4
CN(C(=O)c1ccc2c(c1)SC1=NS(=O)(=O)CCN12)C(c1ccccc1)c1ccccc1	69.5*	20.6	-17.5	12.4	-12.6	-8.2	30.7*	53.2*	8.0	9.4
CC(C)Nc1nc(NC(N)=S)nc(NC(C)C)n1	3.9	3.7	-10.0	4.1	-13.3	-9.4	/	/	/	/
COc1ccc2[nH]c(=O)c(CN(CC3CCCO3)C(=O)Nc3ccccc3OC)cc2c1 (stereo not drawn)	63.3*	16.4	/	/	/	-6.0	29.5*	41.5	5.9	5.8
CC(C)(C)OC(=O)NCc1ccc(CNC(=O)c2[nH]cnc2C(=O)Nc2ccccc2F)cc1	71.0*	12.7	/	/	/	/	42.1*	46.0	11.0	13.1
Cc1ccc(NC(=O)c2ccc(S(=O)(=O)N3CCC(C)CC3)cc2)cc1	79.0*	29.4	-11.7	6.1	-2.6	-5.1	0.3	-4.4	1.5	-1.9
C=CCOc1ccccc1CNCCc1ccc(S(N)(=O)=O)cc1	8.4	4.0	-19.3	2.5	-6.0	5.9	/	/	/	/
COc1cc2c(cc1OC)CN(C(=O)c1cc(S(=O)(=O)N3CCOCC3)c(Cl)cc1Cl)CC2	-28.7	5.4	-34.1	7.1	-22.9	-20.6	/	/	/	/
O=C(Cn1cnc2ccccc21)NCc1ccccc1	8.4	2.9	13.0	2.1	-15.8	-14.4	/	/	/	/
COc1ccc(Cl)cc1C(=O)OCC(=O)Nc1sccc1C(N)=O	56.7*	23.6	0.6	18.4	-17.3	/	25.8*	49.6*	10.7	13.6
O=C(NCCCCc1ccccc1)C1CC(c2ccc(C(F)(F)F)cc2)=NO1 (stereo not drawn)	84.3*	28.0	-8.1	31.6	2.8	/	23.0*	18.4	3.4	3.4
SMILES	TAAR1 antagonist	TAAR1 agonist	OX1R antag-1	OX1R antag-2	CHO parental Ca	GPR7 antag	nonsel antag count	TAAR1 ant conf	Ga16 nonsel ag	TAAR1 ag count
COc1ccc(NC(=O)c2oc3ccc(S(=O)(=O)N4CCC5(CC4)OCCO5)cc3c2C)cc1	56.5*	21.5	16.1	9.3	-5.3	8.2	40.0*	56.0*	14.2*	15.1
CN1C(=O)[C@@]2(C3=C(CCCC3=O)OC3=C2C(=O)CC(C)(C)C3)c2ccccc21	-17.6	0.3	/	/	/	/	/	/	/	/
COc1ccc(C(=O)NCC(=O)N=Nc2c(O)n(Cc3ccccc3)c3ccccc23)cc1OC	2.5	3.4	-26.2	36.7	-14.8	-2.2	/	/	/	/
CCC1CCCCN1CCCCOc1cccc(Cl)c1 (stereo not drawn)	-14.3	4.9	-29.2	-4.7	-6.1	9.4	/	/	/	/
CC(C)C[C@H](NC(=O)c1nc[nH]c1C(=O)NC(c1ccccc1)c1ccccc1)C(=O)OC(C)(C)C	56.2*	8.2	-5.7	-6.9	-22.3	-27.3	19.2	31.5	0.3	1.8
Cc1ccc(NC(=O)COC(=O)C2(C)CC2(Cl)Cl)cc1S(=O)(=O)N1CCOCC1 (stereo not drawn)	-15.7	6.3	/	/	/	/	/	/	/	/
Cc1cc(C)cc(-n2ncc3c2CCCC3NC(=O)CCCn2cncn2)c1 (stereo not drawn)	-13.9	0.7	-26.9	3.4	-21.4	-8.8	/	/	/	/
O=C(NCCN1C(=O)CSC1=O)c1ccccc1	9.7	5.7	2.1	0.8	-15.4	1.1	/	/	/	/
Nc1nc(-c2cc(O)ccc2[N+](=O)[O-])cc(-c2ccccc2)c1[N+](=O)[O-]	48.9*	14.2	/	/	/	-8.7	24.0*	39.9	5.6	3.1
Nc1cc(Cl)ccc1C(=O)OCC(=O)NC1CCCCC1	101.9*	-2.0	17.2	25.3	30.5*	-0.3	11.0	7.9	3.3	11.8
